We go through two compounds from ChEMBL document CHEMBL4261550, “Triazolopyrimidines identified as reversible myeloperoxidase inhibitors” (Medchemcomm, 2017).

One series deals with T1, Cytochrome P450 2B6 (Homo sapiens, UniProt P20813).
T1 sequence (P20813 whole entry): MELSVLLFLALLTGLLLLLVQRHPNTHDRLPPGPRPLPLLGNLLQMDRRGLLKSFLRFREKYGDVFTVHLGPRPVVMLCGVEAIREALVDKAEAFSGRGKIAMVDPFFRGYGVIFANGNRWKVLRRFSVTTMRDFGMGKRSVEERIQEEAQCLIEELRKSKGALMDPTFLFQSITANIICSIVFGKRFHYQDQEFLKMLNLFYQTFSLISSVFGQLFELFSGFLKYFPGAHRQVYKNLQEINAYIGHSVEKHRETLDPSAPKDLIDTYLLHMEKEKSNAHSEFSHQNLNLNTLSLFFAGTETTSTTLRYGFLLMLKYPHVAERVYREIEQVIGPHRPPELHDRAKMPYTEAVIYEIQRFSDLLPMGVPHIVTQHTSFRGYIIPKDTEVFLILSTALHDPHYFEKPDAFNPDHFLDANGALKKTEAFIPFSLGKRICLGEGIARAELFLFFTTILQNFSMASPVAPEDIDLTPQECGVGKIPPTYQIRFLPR
Kind of series: Inhibition of CYP2B6 (unknown origin). The series is classed as ADME.

The target of another series is Cytochrome P450 2C9 (Homo sapiens, UniProt P11712). Kind of series: Inhibition of CYP2C9 (unknown origin). The series is classed as ADME.
Series [1] is described as follows: Ratio of plasma concentration in PMA-stimulated C57BL6 mouse neutrophil degranulation model at 30 mg/kg, po after 20 mins to in vitro IC50 for MPO in PMA-stimulated human neutrophils. It is filed as ADME, organism-based. The conditions noted are these: in vivo.
A further series deals with Mus musculus. Kind of series: In vivo inhibition of MPO in PMA-stimulated C57BL6 mouse neutrophil degranulation model assessed as reduction in HOCl production at 100 mg/kg, po pretreated for 20 mins followed by PMA stimulation and measured after 2 mins by luminol chemiluminescence assay relative to control. It is filed as functional.
A short description of series [2]: Protein binding in human plasma. It is filed as ADME, cell-free. The conditions noted are these: read-out: PPB.
Series [3] can be described thus: Protein binding in mouse plasma. It is filed as ADME, cell-free. The conditions noted are these: read-out: PPB (converted).
Series [4] in a line: Plasma concentration in PMA-stimulated C57BL6 mouse neutrophil degranulation model at 100 mg/kg, po after 20 mins. It is filed as ADME, organism-based.
For a further series, the target named is Cytochrome P450 3A4 (Homo sapiens, UniProt P08684). Kind of series: Inhibition of CYP3A4 (unknown origin). It is filed as ADME.
Series [5] can be described thus: Plasma concentration in PMA-stimulated C57BL6 mouse neutrophil degranulation model at 30 mg/kg, po after 20 mins. It is filed as ADME, organism-based.
The target in series [6] is T2, Myeloperoxidase (Homo sapiens) (UniProt P05164).
T2 sequence (whole entry): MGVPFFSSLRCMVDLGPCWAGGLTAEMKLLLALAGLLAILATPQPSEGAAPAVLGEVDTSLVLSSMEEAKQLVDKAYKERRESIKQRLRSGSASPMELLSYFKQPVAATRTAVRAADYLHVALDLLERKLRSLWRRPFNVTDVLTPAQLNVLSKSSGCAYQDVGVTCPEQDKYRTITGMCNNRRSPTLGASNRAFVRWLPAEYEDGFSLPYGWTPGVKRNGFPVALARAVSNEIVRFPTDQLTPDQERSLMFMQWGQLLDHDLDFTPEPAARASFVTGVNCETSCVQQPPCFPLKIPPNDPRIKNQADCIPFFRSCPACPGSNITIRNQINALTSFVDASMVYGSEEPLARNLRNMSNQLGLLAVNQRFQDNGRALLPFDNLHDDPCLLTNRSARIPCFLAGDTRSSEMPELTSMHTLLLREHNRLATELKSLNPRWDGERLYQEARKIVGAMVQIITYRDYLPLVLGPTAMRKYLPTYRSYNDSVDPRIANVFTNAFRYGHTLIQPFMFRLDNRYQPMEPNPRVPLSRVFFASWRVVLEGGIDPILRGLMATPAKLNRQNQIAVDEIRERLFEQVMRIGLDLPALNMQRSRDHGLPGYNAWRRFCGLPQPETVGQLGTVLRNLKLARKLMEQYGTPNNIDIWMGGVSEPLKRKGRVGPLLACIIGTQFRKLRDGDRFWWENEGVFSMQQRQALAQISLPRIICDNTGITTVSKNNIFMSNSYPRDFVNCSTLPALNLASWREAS
Description: Reversible inhibition of human MPO peroxidase activity at 50 to 250 nM preincubated for up to 30 mins followed by H2O2 addition and 2 to 10 times compound dilution measured at 30 secs time interval for 5 mins by amplex red reagent based fluorescence assay. The essentials: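 20 nM MPO in phosphate buffer with 100 nM H2O2 and inhibitor at 2–10-fold enzyme concentration. Controls: 0.2% DMSO, irreversible hydrazide. Aliquots taken after 2, 10, 20 and 30 min and passed through a G50 spin column. 5 µL flow-through assayed by Amplex Red; initial rate gave % activity remaining versus control. Also run with 100 mM NaCl and 150 µM L-methionine.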

In another series the target is T3, Myeloperoxidase (Homo sapiens, UniProt P05164).
T3 sequence (P05164 whole entry): T2 sequence (whole entry)
Kind of series: Inhibition of human MPO chlorination activity assessed as reduction in ApoA1-mediated [1,2 3H]-cholesterol efflux in PMA-stimulated human THP1 cells preincubated with enzyme and ApoA1 for 30 mins in presence of H2O2 followed by addition to THP1 cells and measured after overnight incubation.

Active and inactive are the calls of the source. The rule behind the calls is not given here.

Chain of Cytochrome P450 2C9 (P11712 whole entry): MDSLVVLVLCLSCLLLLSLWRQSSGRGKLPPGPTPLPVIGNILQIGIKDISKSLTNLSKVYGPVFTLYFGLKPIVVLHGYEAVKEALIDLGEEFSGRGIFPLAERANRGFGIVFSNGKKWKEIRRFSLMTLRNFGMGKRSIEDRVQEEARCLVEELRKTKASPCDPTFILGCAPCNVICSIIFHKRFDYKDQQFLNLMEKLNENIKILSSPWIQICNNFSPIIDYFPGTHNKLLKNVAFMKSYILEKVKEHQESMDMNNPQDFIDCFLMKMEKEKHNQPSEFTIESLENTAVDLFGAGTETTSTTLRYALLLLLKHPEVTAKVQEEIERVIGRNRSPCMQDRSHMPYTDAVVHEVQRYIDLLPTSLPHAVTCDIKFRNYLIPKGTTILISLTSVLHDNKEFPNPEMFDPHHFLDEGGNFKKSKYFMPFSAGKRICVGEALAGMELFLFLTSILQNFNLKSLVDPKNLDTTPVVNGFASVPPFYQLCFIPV
Chain of Cytochrome P450 3A4 (P08684 whole entry): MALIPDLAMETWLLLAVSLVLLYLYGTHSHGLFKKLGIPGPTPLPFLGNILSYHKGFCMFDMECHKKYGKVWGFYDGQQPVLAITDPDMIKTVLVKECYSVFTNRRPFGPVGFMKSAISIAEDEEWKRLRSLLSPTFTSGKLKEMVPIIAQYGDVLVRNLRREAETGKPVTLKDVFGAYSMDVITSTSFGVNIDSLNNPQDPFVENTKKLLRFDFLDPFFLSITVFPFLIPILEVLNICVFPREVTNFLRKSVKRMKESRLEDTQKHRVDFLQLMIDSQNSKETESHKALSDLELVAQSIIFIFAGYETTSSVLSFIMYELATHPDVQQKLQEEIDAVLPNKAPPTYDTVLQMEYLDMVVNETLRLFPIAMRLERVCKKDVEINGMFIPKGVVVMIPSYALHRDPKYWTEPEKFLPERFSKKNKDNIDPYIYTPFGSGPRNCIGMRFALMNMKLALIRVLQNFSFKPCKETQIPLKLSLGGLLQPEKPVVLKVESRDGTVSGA

Turning to `Nc1ccc(Oc2cc(Cl)c(Cl)cc2Cl)cn1`, the IC50 at Cytochrome P450 2B6 and on Cytochrome P450 2C9 was under 0.1 µM in each case.

`Nc1nc(OCc2ccccc2)c2[nH]nnc2n1`: the Ratio in series [1] was determined as 36. Further, the inhibition in vivo at 100 mg/kg in the series on Mus musculus worked out at 70%. Moreover, the fraction unbound in series [2] was 0.01; in [3], 0.13. Also, the concentration at 20 min in [4] is 460 µM; in [5], 180 µM. The compound further showed an IC50 on Cytochrome P450 3A4 of 14 µM. In addition, the inhibition entry in series [6] is “Active”. In addition, the EC50 on Myeloperoxidase is 10 µM.
